SIRT5 inh: blocks human SIRT5 desuccinylation of peptide | Purified SirT5, succinyl-peptide AMC, trypsin-coupled fluorescence | inhibition, % at 15 µM | 1.1% of 330,000 active | AID 652115; in the data active = inhibition above about 15%
CRFR2-BP antag: antagonists of CRF-binding protein/CRF-R2 receptor complex | inhibition, % at 11.8 µM | HEK293 CRF-R2/CRF-BP, CRF-induced calcium fluorescence | 0.59% of 350,000 active | AID 588475;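 active = inhibition of the ligand-induced calcium signal above about 50% at the single tested concentration, limit read from the data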
PKA-R1A activ: activators of PKA-R1A complex. P00514+P68181. PKA-R1A dissociation, Cy5-IP20 fluorescence polarization; scaled: DMSO 0%, 113 µM cGMP 100%. activation, % at 11.4 µM. 0.083% of 340,000 active;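 active = percent activation above the mean of all tested compounds plus 3 SD, cut at about 19% in these data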;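 also: higher means more PKAc released from R1A so a rise in polarization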
PKA-R2B activ: PKA-R2B complex activation | activation, % at 11.4 µM | PKA-R2B holoenzyme dissociation, Cy5-IP20 fluorescence polarization; R2B truncated from residue 108, S112A mutant; 0% DMSO only, 100% 113 µM cGMP | 0.079% of 340,000 active;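 active = activation above a cutoff set at the mean over all compounds plus 3 SD, cut at about 18% in these data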;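 also: higher means more holoenzyme dissociation and a rise in polarization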
Target sequence (P31323 whole entry, looked up, other chains not shown, the tested form may be a part): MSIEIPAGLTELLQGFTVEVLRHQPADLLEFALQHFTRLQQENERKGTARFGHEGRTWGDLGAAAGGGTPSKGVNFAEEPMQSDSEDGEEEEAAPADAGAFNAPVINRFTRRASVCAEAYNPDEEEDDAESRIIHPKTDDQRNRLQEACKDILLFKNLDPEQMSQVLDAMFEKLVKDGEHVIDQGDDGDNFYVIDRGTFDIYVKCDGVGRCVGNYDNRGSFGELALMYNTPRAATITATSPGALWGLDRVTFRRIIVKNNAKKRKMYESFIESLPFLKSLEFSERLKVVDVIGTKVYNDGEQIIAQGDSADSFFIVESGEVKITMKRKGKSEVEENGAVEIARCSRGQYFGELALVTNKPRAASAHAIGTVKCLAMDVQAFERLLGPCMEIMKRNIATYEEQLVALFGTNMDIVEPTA
S100A4 inh HTS: blocks human S100A4 binding to myosin IIA peptide | S100A4/TAMRA-MyoIIA peptide fluorescence polarization | inhibition, % at 10.7 µM | 0.14% of 360,000 active | AID 652163;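 active = mean inhibition of at least 70% across replicates, with every replicate also reaching that level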
Target sequence (P26447 whole entry, looked up): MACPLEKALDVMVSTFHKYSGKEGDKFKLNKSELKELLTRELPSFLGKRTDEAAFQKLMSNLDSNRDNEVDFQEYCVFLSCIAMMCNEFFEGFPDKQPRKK
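Material: S100A4 monomer protein | Medium: HEPES pH 7.2 with CaCl2, KCl, NaCl, DTT, Triton | Reagent: Labelled myosin peptide probe, 5 nM | Doses: One dose per compound | Times: 5 min incubation before reading | Benchmarks: Neutral control DMSO, positive control TFP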
Starred values were filed as active, the others as inactive; · = no result given; ! = a repeat was not active. In the library only some 1.5% were active in any assay of this set; here they are far more common.

SMILES | SIRT5 inh | CRFR2-BP antag | PKA-R1A activ | PKA-R2B activ | S100A4 inh HTS
C[C@@H]1CN([C@H](C)CO)S(=O)(=O)c2ccc(C3=CCCCC3)cc2O[C@@H]1CN(C)C(=O)Cc1cccnc1 | 15.0* | · | · | · | 4.9
O=C(N/N=C/c1cccc2ccccc12)c1cccs1 | 17.9* | -40.8 | -3.0 | -1.2 | -1.2
CC(C)CC#Cc1ccc([C@@H]2[C@@H](CO)N3C(=O)CN(C(=O)c4ccccn4)C[C@@H]23)cc1 | -1.8 | · | · | · | -4.3
C[C@H](O)C#Cc1ccc([C@H]2[C@H]3CN(CC4CC4)CCCCN3[C@H]2CO)cc1 | 16.1* | · | · | · | -9.4
COc1ccccc1NC(=O)N1CC(=O)N2[C@H](CO)[C@@H](c3ccc(C#CC4CC4)cc3)[C@H]2C1 | 22.1* | · | · | · | 2.6
Cc1nc2ccc(NS(=O)(=O)c3ccc(C)c(C)c3)cc2s1 | · | 77.9* | -4.2 | -5.3 | ·
Cn1c(=O)oc2cc(S(=O)(=O)NCCC(=O)NCc3ccc(F)cc3)ccc21 | 1.0 | 99.3* | -3.0 | -2.2 | 3.2
O=C(Nc1cc(F)ccc1F)N1CC(=O)N2[C@H](CO)[C@H](c3ccc(C#CC4CCCCC4)cc3)[C@@H]2C1 | 17.2* | · | · | · | 35.2
CCCC(=O)Nc1ccc2c(c1)C(=O)N(C)[C@@H]1CC[C@@H](CC(=O)NCCc3ccncc3)O[C@@H]1CO2 | -7.9 | · | · | · | -22.9
COc1ccc(S(=O)(=O)N2CCCCN3[C@H](C2)[C@H](c2ccc(C#CC(C)C)cc2)[C@@H]3CO)cc1 | 16.0* | · | · | · | 5.9
C[C@H](CO)N1C[C@H](C)[C@@H](CN(C)Cc2ccc(C(F)(F)F)cc2)Oc2ccc(NC(=O)Cc3ccccc3)cc2CC1=O | 16.1* | · | · | · | 6.0
Cc1ccc(NC(=O)c2ccccc2NS(=O)(=O)c2ccc(Cl)s2)cc1 | · | 79.7* | -4.2 | 7.1 | ·
Cc1cccc(S(=O)(=O)N2CC[C@@H]3[C@H]2c2cc(C#Cc4cccc(F)c4)ccc2N[C@@H]3CO)c1 | 5.3 | · | · | · | -4.7
C[C@H]1CN([C@@H](C)CO)C(=O)CCCn2nncc2CO[C@H]1CN(C)S(=O)(=O)c1ccc2c(c1)OCCCO2 | -2.4 | -15.1 | 4.1 | 0.3 | 116.6*!
CC(C)CN1C(=O)C(=O)N(CC(=O)N2CCC(Cc3ccccc3)CC2)C1=O | -2.2 | 2.3 | 4.5 | 0.6 | -1.0
CO[C@H]1CN(C)C(=O)c2ccc(NC(=O)Nc3cc(Cl)cc(Cl)c3)cc2OC[C@H](C)NC[C@H]1C | -8.5 | · | · | · | 8.6
COCCOC(=O)N1C(=O)[C@@]2(c3ccccc31)[C@H](c1ccccc1OCCO)N1[C@H](c3ccccc3)[C@H](c3ccccc3)OC(=O)[C@H]1[C@@H]2C(=O)N1CCN(c2ncccn2)CC1 | 14.4 | · | · | · | 41.9
COc1ccc2c3c([nH]c2c1)[C@H](CO)N(C(=O)C1CC1)CC31CN(C(=O)c2ccncc2)C1 | 15.2* | · | · | · | -5.3
COc1ccc(S(=O)(=O)Nc2ccc3c(c2)C(=O)N([C@@H](C)CO)C[C@@H](C)[C@@H](CN(C)S(=O)(=O)c2ccccc2)OCCCC[C@@H](C)O3)cc1 | 19.7* | · | · | · | -5.1
C[C@@H]1CN([C@H](C)CO)C(=O)Cc2cc(NS(=O)(=O)c3cn(C)cn3)ccc2O[C@@H]1CN(C)Cc1ccc(Cl)c(Cl)c1 | 4.9 | · | · | · | 2.8
COc1ccc([C@H]2CC(=O)C[C@@H](CCn3cc(-c4ccccc4)nn3)O2)cc1 | · | · | · | · | -1.6
O=C(O)c1cc(-c2ccccc2Cl)n(-c2ccccc2)n1 | -4.4 | -1.4 | -2.7 | 7.6 | -3.4
Cc1ccc(C(=O)NCC(=O)N2CCC3(CC2)NCCc2[nH]cnc23)cc1C | -0.9 | 1.2 | -6.3 | 7.6 | 0.1
Cc1cccc(NC(=O)c2cc(S(=O)(=O)c3ccccc3)ccc2Cl)c1 | · | 62.0* | 3.9 | -12.4 | ·
Cc1ccccc1C(=O)NCCNC(=O)c1ccccn1 | 3.4 | -3.9 | -0.6 | -5.7 | -3.2
SMILES | SIRT5 inh | CRFR2-BP antag | PKA-R1A activ | PKA-R2B activ | S100A4 inh HTS
COc1ccc2c3c(n(C)c2c1)[C@H](CO)N(Cc1ccccc1OC)CC31CCN(CC2CCOCC2)CC1 | -2.3 | · | · | · | 0.4
CC1(C)c2ccccc2N2CC(=O)N(CC(N)=O)C21C (stereo not drawn) | · | -28.9 | -8.1 | -1.0 | 118.4*
COc1ccc2c3c([nH]c2c1)[C@H](CO)N(C(=O)Nc1ccccc1F)CC31CCN(C(=O)C2CC2)CC1 | 3.8 | · | · | · | -2.0
Cc1c(N2C(=O)C3C4C=CC(C5CC45)C3C2=O)c(=O)n(-c2ccccc2)n1C (stereo not drawn) | -4.9 | 115.2* | -3.4 | 4.5 | -4.6
C[C@H](CO)N1C[C@H](C)[C@H](CN(C)Cc2cccc(C(F)(F)F)c2)Oc2ncc(C#Cc3ccccc3)cc2C1=O | 28.6* | · | · | · | -6.8
Cc1noc(C)c1NC(=O)Nc1ccc2c(c1)C(=O)N([C@H](C)CO)C[C@@H](C)[C@@H](CN(C)C)OCCCC[C@@H](C)O2 | -1.1 | · | · | · | -1.2
COc1ccc(CN(C)C[C@H]2Oc3ccc(NS(=O)(=O)c4ccccc4)cc3CC(=O)N([C@@H](C)CO)C[C@@H]2C)cc1 | 16.7* | · | · | · | 20.0
C[C@H]1CCCCO[C@H](CN(C)C(=O)c2ccncc2)[C@@H](C)CN([C@@H](C)CO)C(=O)c2cc(NS(=O)(=O)c3cn(C)cn3)ccc2O1 | 1.9 | · | · | · | -5.9
CC(=O)N[C@H]1C[C@@H]1c1ccccc1 | · | 60.8* | 8.7 | 5.5 | ·
COc1ccc(C(=O)Nc2c3c(nn2-c2ccc([N+](=O)[O-])cc2)CS(=O)(=O)C3)cc1 | 4.8 | 9.4 | -5.2 | -4.4 | -1.8
C[C@@H]1CN([C@H](C)CO)C(=O)c2cccc(NS(=O)(=O)c3cn(C)cn3)c2O[C@@H]1CN(C)Cc1ccc(Oc2ccccc2)cc1 | -0.4 | · | · | · | 1.1
O=C1C=C(N2CCOCC2)c2cccc3cccc1c23 | · | 3.7 | 3.4 | -10.6 | 83.2*
C[C@H](CO)N1C[C@H](C)[C@H](CN(C)Cc2ccc(C(=O)Nc3ccccc3N)cc2)Oc2ccc(NS(=O)(=O)c3cccs3)cc2C1=O | 3.1 | · | · | · | 22.5
O=S(=O)(c1ccc(F)cc1)N1CCCCN2[C@H](C1)[C@H](c1ccc(C#CC3CCCC3)cc1)[C@@H]2CO | 17.5* | · | · | · | 13.6
C[C@H]1CN([C@@H](C)CO)S(=O)(=O)c2ccc(/C=C/c3ccccc3)cc2O[C@H]1CN(C)Cc1ccccc1 | 21.5* | · | · | · | -4.8
CNC(=O)C[C@@H]1CC[C@H]2[C@H](COc3ccc(NC(=O)Nc4cc(C)cc(C)c4)cc3C(=O)N2C)O1 | -3.3 | · | · | · | -41.7
C[C@@H]1CN([C@H](C)CO)C(=O)Cc2cc(NC(=O)Nc3cccc4ccccc34)ccc2O[C@H]1CN(C)Cc1ccc2c(c1)OCO2 | 16.5* | · | · | · | 2.9
